Key:
[1] = target: Metabotropic glutamate receptor 1 (Homo sapiens, UniProt Q13255); experiment: Agonist activity at mGlu1 receptor (unknown origin) expressed in human Flp-In-T-REx-293 cells by Ca2+ mobilization assay
[2] = target: Metabotropic glutamate receptor 4 (Homo sapiens, UniProt Q14833); experiment: Agonist activity at mGlu4 receptor (unknown origin) expressed in human Flp-In-T-REx-293 cells by luciferase based GloSensor cAMP Assay; type: functional, cell-based, HEK293
How it was run: (§1)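 Tetracycline-inducible Flp-In T-REx-293 cells stably carrying mGluR4, mGluR6 or mGluR8, grown in DMEM with 10% FBS, hygromycin B and blasticidin at 37 °C, 5% CO2. Gi/o-coupled receptor activation read as intracellular cAMP change by split-luciferase GloSensor biosensor. EC50 from four-parameter logistic fit of concentration–response curves; each assay run at least three times.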

[3] = target: Metabotropic glutamate receptor 8 (Homo sapiens, UniProt O00222); experiment: Agonist activity at mGlu8 receptor (unknown origin) expressed in human Flp-In-T-REx-293 cells by luciferase based GloSensor cAMP Assay; type: functional, cell-based, HEK293
How it was run: as §1

[4] = target: Metabotropic glutamate receptor 5 (Homo sapiens, UniProt P41594); experiment: Agonist activity at mGlu5 receptor (unknown origin) expressed in human Flp-In-T-REx-293 cells by Ca2+ mobilization assay
[5] = target: Metabotropic glutamate receptor 6 (Homo sapiens, UniProt O15303); experiment: Agonist activity at mGlu6 receptor (unknown origin) expressed in human Flp-In-T-REx-293 cells by luciferase based GloSensor cAMP Assay; type: functional, cell-based, HEK293
How it was run: as §1

[6] = in vivo; conditions: cynomolgus monkey, whole blood and plasma
[7] = Unbound fraction in cynomolgus monkey plasma measured upto 140 mins by ultracentrifugation
[8] = in vivo; conditions: cynomolgus monkey, plasma

Sequence of Metabotropic glutamate receptor 1 (Q13255 whole entry): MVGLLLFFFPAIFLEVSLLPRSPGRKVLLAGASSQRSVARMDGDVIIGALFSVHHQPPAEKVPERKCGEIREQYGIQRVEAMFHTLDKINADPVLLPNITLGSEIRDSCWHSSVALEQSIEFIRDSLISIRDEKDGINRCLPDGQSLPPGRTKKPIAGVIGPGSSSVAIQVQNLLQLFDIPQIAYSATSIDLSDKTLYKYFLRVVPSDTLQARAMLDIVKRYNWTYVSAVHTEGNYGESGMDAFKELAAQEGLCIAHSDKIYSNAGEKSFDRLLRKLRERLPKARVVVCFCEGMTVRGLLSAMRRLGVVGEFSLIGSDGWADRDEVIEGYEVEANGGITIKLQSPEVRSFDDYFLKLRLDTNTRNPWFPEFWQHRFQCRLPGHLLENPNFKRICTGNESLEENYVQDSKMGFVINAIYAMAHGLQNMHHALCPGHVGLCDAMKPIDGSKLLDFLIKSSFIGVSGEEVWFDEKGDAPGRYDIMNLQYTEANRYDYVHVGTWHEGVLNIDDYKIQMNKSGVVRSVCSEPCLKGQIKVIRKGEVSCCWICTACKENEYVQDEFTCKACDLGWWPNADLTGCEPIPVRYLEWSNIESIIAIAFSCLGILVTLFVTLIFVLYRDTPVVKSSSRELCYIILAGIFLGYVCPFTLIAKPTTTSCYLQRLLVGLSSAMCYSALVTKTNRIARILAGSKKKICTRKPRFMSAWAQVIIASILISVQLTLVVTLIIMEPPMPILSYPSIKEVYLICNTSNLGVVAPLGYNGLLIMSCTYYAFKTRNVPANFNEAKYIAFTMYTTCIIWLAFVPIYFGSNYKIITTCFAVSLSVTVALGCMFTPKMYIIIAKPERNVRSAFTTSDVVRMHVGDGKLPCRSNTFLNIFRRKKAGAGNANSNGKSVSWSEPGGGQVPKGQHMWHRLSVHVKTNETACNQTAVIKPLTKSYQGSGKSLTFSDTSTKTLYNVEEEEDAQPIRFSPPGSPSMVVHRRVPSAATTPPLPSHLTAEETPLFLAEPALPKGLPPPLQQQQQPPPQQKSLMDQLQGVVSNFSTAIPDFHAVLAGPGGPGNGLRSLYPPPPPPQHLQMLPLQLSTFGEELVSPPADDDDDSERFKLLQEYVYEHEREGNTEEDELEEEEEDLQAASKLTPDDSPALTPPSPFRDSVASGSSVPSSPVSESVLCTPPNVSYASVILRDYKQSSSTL
Sequence of Metabotropic glutamate receptor 5 (P41594 whole entry): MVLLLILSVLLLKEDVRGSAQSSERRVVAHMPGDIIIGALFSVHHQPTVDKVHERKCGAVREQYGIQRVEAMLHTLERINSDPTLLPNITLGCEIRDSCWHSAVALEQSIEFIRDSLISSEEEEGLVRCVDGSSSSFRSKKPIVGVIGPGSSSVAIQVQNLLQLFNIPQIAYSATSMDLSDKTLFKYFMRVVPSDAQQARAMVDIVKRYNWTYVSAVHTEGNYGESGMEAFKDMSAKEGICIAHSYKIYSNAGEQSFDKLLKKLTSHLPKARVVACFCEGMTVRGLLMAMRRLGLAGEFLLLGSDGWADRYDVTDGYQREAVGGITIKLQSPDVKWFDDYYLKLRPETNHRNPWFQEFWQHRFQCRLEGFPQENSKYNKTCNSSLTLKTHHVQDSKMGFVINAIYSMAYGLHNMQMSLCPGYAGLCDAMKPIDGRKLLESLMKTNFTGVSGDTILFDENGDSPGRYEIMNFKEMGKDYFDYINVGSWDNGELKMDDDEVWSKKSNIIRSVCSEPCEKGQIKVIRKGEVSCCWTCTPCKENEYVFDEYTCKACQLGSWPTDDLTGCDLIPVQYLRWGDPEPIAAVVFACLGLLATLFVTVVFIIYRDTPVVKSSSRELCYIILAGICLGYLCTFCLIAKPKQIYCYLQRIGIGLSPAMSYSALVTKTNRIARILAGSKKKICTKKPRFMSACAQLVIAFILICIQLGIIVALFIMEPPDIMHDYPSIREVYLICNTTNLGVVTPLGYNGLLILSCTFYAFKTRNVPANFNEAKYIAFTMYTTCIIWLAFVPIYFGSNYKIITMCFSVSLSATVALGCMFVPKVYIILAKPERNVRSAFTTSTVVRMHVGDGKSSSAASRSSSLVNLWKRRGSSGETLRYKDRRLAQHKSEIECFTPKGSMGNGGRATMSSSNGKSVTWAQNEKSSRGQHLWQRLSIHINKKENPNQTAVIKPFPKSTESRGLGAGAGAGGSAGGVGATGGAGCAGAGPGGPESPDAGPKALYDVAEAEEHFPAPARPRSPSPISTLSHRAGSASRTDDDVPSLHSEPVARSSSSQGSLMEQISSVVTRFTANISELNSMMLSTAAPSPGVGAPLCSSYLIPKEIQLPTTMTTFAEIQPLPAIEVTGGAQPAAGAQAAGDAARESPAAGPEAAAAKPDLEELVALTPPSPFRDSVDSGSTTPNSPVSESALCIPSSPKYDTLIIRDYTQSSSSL
Sequence of Metabotropic glutamate receptor 8 (O00222 whole entry): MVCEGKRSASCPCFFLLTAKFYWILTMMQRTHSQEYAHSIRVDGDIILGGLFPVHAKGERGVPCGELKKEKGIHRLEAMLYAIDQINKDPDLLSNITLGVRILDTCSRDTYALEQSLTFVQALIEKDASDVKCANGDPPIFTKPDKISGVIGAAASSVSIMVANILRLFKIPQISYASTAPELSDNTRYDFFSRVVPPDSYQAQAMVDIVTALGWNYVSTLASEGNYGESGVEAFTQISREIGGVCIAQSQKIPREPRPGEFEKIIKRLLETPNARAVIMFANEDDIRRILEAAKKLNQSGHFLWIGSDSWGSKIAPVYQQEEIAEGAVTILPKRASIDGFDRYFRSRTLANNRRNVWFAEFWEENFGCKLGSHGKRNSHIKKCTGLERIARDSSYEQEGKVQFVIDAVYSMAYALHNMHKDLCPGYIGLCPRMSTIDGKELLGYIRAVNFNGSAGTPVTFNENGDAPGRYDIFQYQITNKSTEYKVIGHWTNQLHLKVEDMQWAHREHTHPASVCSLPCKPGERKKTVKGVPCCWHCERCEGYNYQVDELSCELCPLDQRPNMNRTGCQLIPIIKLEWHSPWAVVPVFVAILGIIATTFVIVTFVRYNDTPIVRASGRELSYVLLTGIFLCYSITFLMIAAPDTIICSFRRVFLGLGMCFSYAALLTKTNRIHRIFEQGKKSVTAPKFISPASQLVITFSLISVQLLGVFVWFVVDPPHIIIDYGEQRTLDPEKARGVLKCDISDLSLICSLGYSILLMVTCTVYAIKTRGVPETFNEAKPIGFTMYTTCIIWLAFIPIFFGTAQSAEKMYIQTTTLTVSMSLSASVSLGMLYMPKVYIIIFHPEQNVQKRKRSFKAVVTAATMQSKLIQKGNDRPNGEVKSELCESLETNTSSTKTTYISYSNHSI
Sequence of Metabotropic glutamate receptor 6 (O15303 whole entry): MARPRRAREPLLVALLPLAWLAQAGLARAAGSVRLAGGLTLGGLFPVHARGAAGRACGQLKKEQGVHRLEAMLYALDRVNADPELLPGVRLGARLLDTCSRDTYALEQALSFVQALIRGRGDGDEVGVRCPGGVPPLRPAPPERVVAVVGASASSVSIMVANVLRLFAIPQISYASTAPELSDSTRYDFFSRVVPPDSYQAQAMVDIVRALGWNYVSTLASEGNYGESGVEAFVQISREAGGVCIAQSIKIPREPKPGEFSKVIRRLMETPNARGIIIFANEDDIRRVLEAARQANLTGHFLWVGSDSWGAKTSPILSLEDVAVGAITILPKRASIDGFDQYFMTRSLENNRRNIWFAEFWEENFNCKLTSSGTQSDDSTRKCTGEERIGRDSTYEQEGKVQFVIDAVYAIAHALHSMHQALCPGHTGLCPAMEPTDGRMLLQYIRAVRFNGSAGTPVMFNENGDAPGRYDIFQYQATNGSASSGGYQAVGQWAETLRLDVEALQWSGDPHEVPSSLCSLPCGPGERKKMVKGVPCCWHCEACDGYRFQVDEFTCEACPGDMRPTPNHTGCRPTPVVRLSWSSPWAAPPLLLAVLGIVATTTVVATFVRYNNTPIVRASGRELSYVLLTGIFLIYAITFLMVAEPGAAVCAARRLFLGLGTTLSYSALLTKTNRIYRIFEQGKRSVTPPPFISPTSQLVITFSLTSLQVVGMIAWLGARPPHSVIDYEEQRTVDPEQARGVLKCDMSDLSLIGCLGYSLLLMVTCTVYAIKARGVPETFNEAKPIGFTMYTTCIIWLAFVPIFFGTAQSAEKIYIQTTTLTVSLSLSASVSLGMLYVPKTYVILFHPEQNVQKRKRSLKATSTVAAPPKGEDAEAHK
Sequence of Metabotropic glutamate receptor 4 (Q14833 whole entry): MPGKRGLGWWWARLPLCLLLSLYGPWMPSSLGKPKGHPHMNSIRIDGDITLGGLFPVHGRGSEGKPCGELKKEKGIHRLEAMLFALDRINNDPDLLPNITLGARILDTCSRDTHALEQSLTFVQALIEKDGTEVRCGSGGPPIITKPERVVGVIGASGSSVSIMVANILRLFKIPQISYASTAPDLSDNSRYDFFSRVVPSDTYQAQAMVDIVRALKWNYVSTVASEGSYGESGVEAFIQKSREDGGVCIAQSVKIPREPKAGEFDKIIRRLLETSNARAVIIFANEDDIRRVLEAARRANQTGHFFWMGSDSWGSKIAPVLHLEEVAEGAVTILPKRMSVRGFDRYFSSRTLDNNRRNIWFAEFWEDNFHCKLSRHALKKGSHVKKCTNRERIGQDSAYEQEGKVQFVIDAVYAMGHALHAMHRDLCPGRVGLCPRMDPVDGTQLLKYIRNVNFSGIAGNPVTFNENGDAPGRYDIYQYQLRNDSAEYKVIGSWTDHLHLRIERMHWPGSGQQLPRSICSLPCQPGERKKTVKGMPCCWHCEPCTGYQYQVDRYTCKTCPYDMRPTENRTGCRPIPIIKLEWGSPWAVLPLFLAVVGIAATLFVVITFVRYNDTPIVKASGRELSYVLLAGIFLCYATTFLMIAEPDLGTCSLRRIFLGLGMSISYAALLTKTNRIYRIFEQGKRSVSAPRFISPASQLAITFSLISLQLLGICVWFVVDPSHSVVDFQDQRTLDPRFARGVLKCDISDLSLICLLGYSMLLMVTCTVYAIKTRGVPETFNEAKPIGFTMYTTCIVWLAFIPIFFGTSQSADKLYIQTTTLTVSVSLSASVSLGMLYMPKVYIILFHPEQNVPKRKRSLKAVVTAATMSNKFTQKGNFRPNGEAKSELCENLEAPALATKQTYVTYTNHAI

EC50 [1] [µM]	EC50 [2] [µM]	EC50 [3] [µM]	EC50 [4] [µM]	EC50 [5] [µM]	blood plasma ratio at 11 min [6]	fraction unbound at 2.333 h [7]	remaining at 1.5 h [8] [%]	SMILES
> 10	> 10	> 10	> 10	> 10				Fc1ccc(N2CCN(Cc3cc(C(F)(F)F)cn4c(CC5CC5)nnc34)CC2)c(F)c1
> 10	> 10	> 10	> 10	> 10				Fc1ccccc1N1CCN(Cc2ccn3c(CC4CC4)nnc3c2C(F)(F)F)CC1
> 1	> 1	> 1	> 1	> 1				O=C(c1cnc2c(cnn2CC2CC2)c1C(F)(F)F)N1CCN(c2ccc(F)cc2F)CC1
					1.12	0.12	49.3	FC(F)(F)c1c(CN2CCC(c3ccc([18F])cc3Cl)CC2)ccn2c(CC3CC3)nnc12
> 10	> 10	> 10	> 10	> 10				Fc1ccc(N2CCN(Cc3ccn4c(CC5CC5)nnc4c3C(F)(F)F)CC2)c(Cl)c1
> 10	> 10	> 10	> 10	> 10				Fc1cc(Cl)ccc1N1CCN(Cc2ccn3c(CC4CC4)nnc3c2C(F)(F)F)CC1
